Structures are written as SMILES.

These results are taken from article PMC7901021 (ACS chemical biology, 2021).

In data set [1] the target is T1, ALKBH5 (Homo sapiens, UniProt Q6P6C2). Nature of the data set: m6A7-Broccoli fluorescence enzymatic inhibition assay. It is filed as biochemical. The note with it: for selectivity between FTO and ALKBH5 (in words): comparison of IC50 toward both demethylases.
A short description of data set [2]: precipitation in assay buffer. It is filed as physicochemical. As to conditions: dose response could not be determined.
The target of data set [3] is T2, FTO (Homo sapiens, UniProt Q9C0B1). Nature of the data set: m6A7-Broccoli fluorescence enzymatic inhibition assay. It is filed as biochemical. The note with it: for preference for FTO over ALKBH5: FTO vs ALKBH5 IC50.
In another data set the test system is MONOMAC6 and NB4 cells. The note with it: cited from earlier work.
For data set [4], the target named is T2, FTO. The note with it: read-out: reported IC50 against FTO; cited from earlier work.
The target of data set [5] is T1, ALKBH5. The note with it: cited from earlier work.
For data set [6], the system named is orthotopically transplanted GSC tumors. The note with it: cited from earlier work.
The subject of data set [7] is TS576 patient-derived GSC neurospheres. In words: neurosphere formation assay. It is filed as cell-based, human. As to conditions: 2 days.
For data set [8], the system named is m6A mRNA levels in TS576 cells. In words: m6A dot blot assay of purified mRNA. It is filed as cell-based, human. As to conditions: 30 μM, does not distinguish m6A and m6Am. The essentials:
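TS576 patient-derived GSCs were treated with the test compound or DMSO, and mRNA was purified from them. m6A in the mRNA was assessed by dot blot. shControl versus shFTO knockdown in TS576 served as the reference for m6A change.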

The subject of data set [9] is GSC-23 patient-derived GSC neurospheres. Nature of the data set: neurosphere formation assay. It is filed as cell-based, human. The note with it: GSC-23, 20 μM, 2 days. The essentials: (§1)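 Neurospheres of patient-derived glioblastoma stem cell lines, with normal human neural stem cells run alongside, were exposed to 20 μM test compound for 2 days. Wells were imaged by bright field, and neurosphere size was quantified by image analysis from more than 50 neurospheres per group. Groups were compared by Student's t test.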

In data set [10] the test system is GBM-6 patient-derived GSC neurospheres. In words: neurosphere formation assay. As to conditions: GBM-6, 20 μM, 2 days. It is filed as cell-based, human. Put shortly:
as §1

Data set [11] addresses T2, FTO. Nature of the data set: steady-state inhibition kinetics. It is filed as biochemical. As to conditions: vmax independent of inhibitor concentration; substrate 0-10 μM.
Data set [12] concerns healthy human neural stem cells (hNSCs) neurospheres. Nature of the data set: neurosphere formation assay. It is filed as cell-based. The note with it: 20 μM. Put shortly:
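Normal human neural stem cells were grown as neurospheres and treated with the test compound at 20 μM for 2 days. Neurospheres were imaged by bright field and sized by ImageJ, with more than 50 neurospheres per group. Comparisons by Student's t test.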

Data set [13] deals with m6A and m6Am levels in GSCs. Nature of the data set: quantification of m6A and m6Am by HPLC-MS/MS/MS. It is filed as cell-based, human.

T1 sequence (Q6P6C2 whole entry): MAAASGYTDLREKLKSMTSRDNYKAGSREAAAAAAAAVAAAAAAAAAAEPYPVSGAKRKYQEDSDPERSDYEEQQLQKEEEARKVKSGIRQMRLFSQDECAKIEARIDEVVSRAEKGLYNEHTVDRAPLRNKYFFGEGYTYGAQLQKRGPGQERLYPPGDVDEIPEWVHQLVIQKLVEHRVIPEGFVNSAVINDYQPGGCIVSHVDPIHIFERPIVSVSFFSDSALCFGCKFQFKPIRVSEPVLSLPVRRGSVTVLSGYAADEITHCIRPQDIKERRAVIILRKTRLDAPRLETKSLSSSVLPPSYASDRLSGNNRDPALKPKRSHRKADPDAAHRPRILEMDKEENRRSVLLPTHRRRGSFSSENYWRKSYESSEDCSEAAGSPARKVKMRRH
T2 sequence (Q9C0B1 whole entry): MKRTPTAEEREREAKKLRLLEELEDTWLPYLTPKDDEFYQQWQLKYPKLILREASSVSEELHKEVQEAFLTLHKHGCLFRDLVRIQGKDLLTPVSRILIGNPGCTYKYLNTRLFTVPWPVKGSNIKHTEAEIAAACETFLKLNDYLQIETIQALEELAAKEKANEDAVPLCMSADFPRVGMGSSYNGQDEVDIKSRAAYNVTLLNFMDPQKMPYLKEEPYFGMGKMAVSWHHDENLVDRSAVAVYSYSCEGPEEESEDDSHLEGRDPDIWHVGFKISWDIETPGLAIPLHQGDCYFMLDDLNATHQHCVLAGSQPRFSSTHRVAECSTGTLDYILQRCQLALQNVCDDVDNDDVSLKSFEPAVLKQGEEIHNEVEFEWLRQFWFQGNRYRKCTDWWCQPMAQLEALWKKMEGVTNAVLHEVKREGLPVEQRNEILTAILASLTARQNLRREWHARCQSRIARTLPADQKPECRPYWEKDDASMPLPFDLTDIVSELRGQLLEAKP

In the case of `COc1ccc2cc(-c3cnc(OC)nc3)ccc2c1` [FTO-08], the “selectivity between FTO and ALKBH5 (in words)” value at ALKBH5 [1] is “equivalent inhibitors toward both demethylases”.

With `COCCNc1ncc(-c2ccc(OCc3ccccc3)cc2)cn1` [FTO-18], at ALKBH5 [1], the “inhibition of ALKBH5 at the highest concentration measured” value (from here on “inhibition of ALKBH5”) was “no measurable inhibition”.

With `COCCNc1ncc(-c2ccc3cc(OC)ccc3c2)cn1` [FTO-15], the “precipitation in assay buffer” value in [2] is “significant precipitation”.

Regarding `Nc1ncc(-c2ccc3cc(O)ccc3c2)cn1` [FTO-10], the “selectivity between FTO and ALKBH5 (in words)” value at ALKBH5 [1] was “equivalent inhibitors toward both demethylases”.

Turning to `Nc1ncc(-c2cccc(Nc3ccccc3)c2)cn1` [FTO-09], at ALKBH5 [1] (ALKBH5 vs FTO IC50), the “potency toward ALKBH5 over FTO” value is given as about 10 times. Also, the “selectivity between FTO and ALKBH5 (in words)” value at ALKBH5 [1] is “distinct preference toward ALKBH5 over FTO”.

`COc1ncc(-c2ccc(CO)c(OC)c2)cn1` [FTO-06]: the “preference for FTO over ALKBH5” value at FTO [3] was at least 5 fold.

For the compound `Cc1ccc2cc(-c3cncnc3)ccc2n1` [FTO-07], on ALKBH5 [1], the “inhibition of ALKBH5” value is recorded as “no measurable inhibition”.

On to `Cc1noc(C)c1-c1cc(Cl)c(Nc2ccccc2C(=O)O)c(Cl)c1` [FB23], for which, in the data set on MONOMAC6 and NB4 cells, the cellular uptake result is “poor cellular uptake”.

For `COc1ncc(-c2cccc(OCc3ccccc3)c2)cn1` [FTO-03], the “precipitation in assay buffer” value in data set [2] is “significant precipitation”.

In the case of `COCCNc1ncc(-c2ccc3nc(C)ccc3c2)cn1` [FTO-19], the “selectivity between FTO and ALKBH5 (in words)” value at ALKBH5 [1] is given as “equivalent inhibitors toward both demethylases”.

Regarding `Cc1noc(C)c1-c1cc(Cl)c(Nc2ccccc2C(=O)NO)c(Cl)c1` [FB23–2], the IC50 on FTO [4] was 2.6 µM. In addition, the “cellular concentration relative to FB23” value with MONOMAC6 and NB4 cells (MONOMAC6 and NB4 cells) was 3−10 ×. Further, the “inhibition of FTO at 50 μM (stated as selectivity against ALKBH5)” value on ALKBH5 [5] is “little to no inhibition”.

`Nc1ncc(-c2cccc(OCc3ccccc3)c2)cn1` [FTO-13]: on ALKBH5 [1], the “selectivity between FTO and ALKBH5 (in words)” value was “distinct preference toward ALKBH5 over FTO”.

For `Cc1ccc(Cl)c(Nc2ccccc2C(=O)O)c1Cl` [MA, meclofenamic acid], in [6] (intracranial GSC xenograft mice), the lifespan entry is reported as “prolong lifespan”. The “tumor progression in vivo” value in data set [6] (orthotopically transplanted GSC tumors) was “prevented tumor progression in vivo”. Further, the “inhibition of FTO at 50 μM (stated as selectivity against ALKBH5)” value on ALKBH5 [5] was “little to no inhibition”.

Regarding `COc1ncc(-c2ccc3nc(C)ccc3c2)cn1` [FTO-11], at ALKBH5 [1], the “selectivity between FTO and ALKBH5 (in words)” value is “equivalent inhibitors toward both demethylases”.

For `COCCNc1ncc(-c2ccc(CO)c(OC)c2)cn1` [FTO-20], the “preference for FTO over ALKBH5” value at FTO [3] is given as at least 5 fold.

In the case of `COc1ccc2cc(-c3cncnc3)ccc2c1` [FTO-05], at ALKBH5 [1], the IC50 was over 40 µM and the “inhibition of ALKBH5” value is “no measurable inhibition”. The “preference for FTO over ALKBH5” value at FTO [3] was at least 5 fold.

Turning to `COc1ncc(-c2ccc3nc(N)sc3c2)cn1` [FTO-04], the size of neurospheres result in [7] (TS576, 20 μM) is reported as “significantly decrease the size of neurospheres”; in data set [9], “significantly decrease the size of neurospheres”; in [10], “significantly decrease the size of neurospheres”; in [12] it was “no alteration in neurosphere size”. For the same compound, the “size of neurospheres vs vehicle control” value in data set [7] (TS576, 30 μM) is on record as “significant reduction in size of the neurospheres”. In [8], the “m6A mRNA levels relative to DMSO control (dot blot)” value is “increased”. For the same compound, the “potency toward FTO relative to MA” value on FTO [3] (ratio of IC50 to MA (12.5 μM)) is recorded as “approximately 4 ×”. In addition, on FTO [11], the mechanism of inhibition result was “competitive mechanism of inhibition”. For the same compound, the “increase in m6A levels relative to DMSO control” value in data set [13] is on record as ~ 1.4 ×. Also, the “increase in m6Am levels relative to DMSO control” value in [13] was ~ 3.2 ×.

For the compound `COc1ccc2cc(-c3cnc(N)nc3)ccc2c1` [FTO-12], on ALKBH5 [1], the IC50 was over 40 µM and the “inhibition of ALKBH5” value is on record as “no measurable inhibition”. The “preference for FTO over ALKBH5” value on FTO [3] is listed as at least 5 fold.

The IC50 is the concentration at which inhibition is half-maximal.
